Results reported in ChEMBL document CHEMBL1142136, “Contribution of target gene mutations and efflux to decreased susceptibility of Salmonella enterica serovar typhimurium to fluoroquinolones and other antimicrobials” (2007).
In brackets after ≈: the same amount, converted by molar mass.

Experiments:
Assay type in all cases: functional, Salmonella enterica subsp. enterica serovar Typhimurium
[1] = test system: Salmonella typhimurium; experiment: Antimicrobial activity against Salmonella enterica serovar Typhimurium CS9 gyrA+ with GyrA S83F, D87N, ParC S80I mutation
How it was run: (§1)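 MICs measured by broth microdilution on the Sensititre automated system and interpreted by CLSI broth microdilution standards. Ciprofloxacin was also tested by agar dilution, widening the range to 0.0075–128 μg/ml. Quality control strains were E. coli ATCC 25922 and 35218, E. faecalis ATCC 29212, S. aureus ATCC 29213 and P. aeruginosa ATCC 27853.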

[2] = test system: Salmonella typhimurium; experiment: Antimicrobial activity against Salmonella enterica serovar Typhimurium S21 acrAB::Kan
How it was run: (§2)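 MICs by automated broth microdilution panels, interpreted to CLSI broth microdilution standards. Ciprofloxacin additionally tested by agar dilution across 0.0075 to 128 μg/ml. Quality control strains: E. coli ATCC 25922 and 35218, Enterococcus faecalis ATCC 29212, S. aureus ATCC 29213, P. aeruginosa ATCC 27853. Test strains are kanamycin-marked deletion mutants of ground-beef isolate S21.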

[3] = test system: Salmonella typhimurium; experiment: Antimicrobial activity against Salmonella enterica serovar Typhimurium CS3 with GyrA S83F, D87N, ParC S80I mutation; how it was run: as §1
[4] = test system: Salmonella typhimurium; experiment: Antimicrobial activity against Salmonella enterica serovar Typhimurium S21 tolC::Kan; how it was run: as §2
[5] = test system: Salmonella typhimurium; experiment: Antimicrobial activity against Salmonella enterica serovar Typhimurium CHS18 acrAB::Kan with GyrA S38F mutation; how it was run: as §1
[6] = test system: Salmonella typhimurium; experiment: Antimicrobial activity against Salmonella enterica serovar Typhimurium CS9 tolC::Kan with GyrA S83F, D87N, ParC S80I mutation; how it was run: as §1
[7] = test system: Salmonella typhimurium; experiment: Antimicrobial activity against Salmonella enterica serovar Typhimurium CHS14 tolC::Kan with GyrA D87G mutant; how it was run: as §1
[8] = test system: Salmonella typhimurium; experiment: Antimicrobial activity against Salmonella enterica serovar Typhimurium CHS38 acrAB::Kan with GyrA D87G mutation; how it was run: as §1
[9] = test system: Salmonella typhimurium; experiment: Antimicrobial activity against Salmonella enterica serovar Typhimurium S21-3 with GyrA S83F, ParC S80I mutation; how it was run: as §1
[10] = test system: Salmonella typhimurium; experiment: Antimicrobial activity against Salmonella enterica serovar Typhimurium CHS38 with GyrA D87G mutation; how it was run: as §1
[11] = test system: Salmonella typhimurium; experiment: Antimicrobial activity against Salmonella enterica serovar Typhimurium CS1 gyrA+ with GyrA S83F, D87N, ParC S80I mutation; how it was run: as §1
[12] = test system: Salmonella typhimurium; experiment: Antimicrobial activity against Salmonella enterica serovar Typhimurium CHS18 gyrA+ with GyrA S38F mutation; how it was run: as §1
[13] = test system: Salmonella typhimurium; experiment: Antimicrobial activity against Salmonella enterica serovar Typhimurium S21-1 gyrA+; how it was run: as §1
[14] = test system: Salmonella typhimurium; experiment: Antimicrobial activity against Salmonella enterica serovar Typhimurium CS3 tolC::Kan with GyrA S83F, D87N, parC S80I mutation; how it was run: as §1
[15] = test system: Salmonella typhimurium; experiment: Antimicrobial activity against Salmonella enterica serovar Typhimurium S21 gyrA+; how it was run: as §1
[16] = test system: Salmonella typhimurium; experiment: Antimicrobial activity against Salmonella enterica serovar Typhimurium S21-3 gyrA+ with ParC S80I mutation; how it was run: as §1
[17] = test system: Salmonella typhimurium; experiment: Antimicrobial activity against Salmonella enterica serovar Typhimurium CHS14 acrAB::Kan with GyrA D87G mutation; how it was run: as §1
[18] = test system: Salmonella typhimurium; experiment: Antimicrobial activity against Salmonella enterica serovar Typhimurium CS1 tolC::Kan with GyrA S83F, D87N, ParC S80I mutation; how it was run: as §1
[19] = test system: Salmonella typhimurium; experiment: Antimicrobial activity against Salmonella enterica serovar Typhimurium CHS38 gyrA+ with GyrA D87G mutation; how it was run: as §1
[20] = test system: Salmonella typhimurium; experiment: Antimicrobial activity against Salmonella enterica serovar Typhimurium S21-1 GyrA S83F mutant; how it was run: as §1
[21] = test system: Salmonella typhimurium; experiment: Antimicrobial activity against Salmonella enterica serovar Typhimurium S21-2 with GyrA S83F, ParC S80I mutation; how it was run: as §1
[22] = test system: Salmonella typhimurium; experiment: Antimicrobial activity against Salmonella enterica serovar Typhimurium CS9 acrAB::Kan with GyrA S83F, D87N, ParC S80I mutation; how it was run: as §1
[23] = test system: Salmonella typhimurium; experiment: Antimicrobial activity against Salmonella enterica serovar Typhimurium CHS18 with GyrA S38F mutation; how it was run: as §1
[24] = test system: Salmonella typhimurium; experiment: Antimicrobial activity against Salmonella enterica serovar Typhimurium S21-4 gyrA+ with ParC S80I mutation; how it was run: as §1
[25] = test system: Salmonella typhimurium; experiment: Antimicrobial activity against Salmonella enterica serovar Typhimurium CS9 with GyrA S83F, D87N, ParC S80I mutation; how it was run: as §1
[26] = test system: Salmonella typhimurium; experiment: Antimicrobial activity against Salmonella enterica serovar Typhimurium S21; how it was run: as §1
[27] = test system: Salmonella typhimurium; experiment: Antimicrobial activity against Salmonella enterica serovar Typhimurium CHS14 with GyrA D87G mutation; how it was run: as §1
[28] = test system: Salmonella typhimurium; experiment: Antimicrobial activity against Salmonella enterica serovar Typhimurium S21-4 tolC::Kan with GyrA S83F, ParC S80I mutation; how it was run: as §1
[29] = test system: Salmonella typhimurium; experiment: Antimicrobial activity against Salmonella enterica serovar Typhimurium S21-4 with GyrA S83F, ParC S80I mutation; how it was run: as §1
[30] = test system: Salmonella typhimurium; experiment: Antimicrobial activity against Salmonella enterica serovar Typhimurium CS3 gyrA+ with GyrA S83F, D87N, ParC S80I mutation; how it was run: as §1
[31] = test system: Salmonella typhimurium; experiment: Antimicrobial activity against Salmonella enterica serovar Typhimurium CHS14 gyrA+ with GyrA D87G mutation; how it was run: as §1
[32] = test system: Salmonella typhimurium; experiment: Antimicrobial activity against Salmonella enterica serovar Typhimurium CS1 with GyrA S83F, D87N, ParC S80I mutation; how it was run: as §1
[33] = test system: Salmonella typhimurium; experiment: Antimicrobial activity against Salmonella enterica serovar Typhimurium CS3 acrAB::Kan with GyrA S83F, D87N, ParC S80I mutation; how it was run: as §1
[34] = test system: Salmonella typhimurium; experiment: Antimicrobial activity against Salmonella enterica serovar Typhimurium CHS38 tolC::Kan with GyrA D87G mutation; how it was run: as §1
[35] = test system: Salmonella typhimurium; experiment: Antimicrobial activity against Salmonella enterica serovar Typhimurium S21-2 gyrA+ with ParC S80I mutation; how it was run: as §1
[36] = test system: Salmonella typhimurium; experiment: Antimicrobial activity against Salmonella enterica serovar Typhimurium CHS18 tolC::Kan with GyrA S38F mutation; how it was run: as §1
[37] = test system: Salmonella typhimurium; experiment: Antimicrobial activity against Salmonella enterica serovar Typhimurium CS1 acrAB::Kan with GyrA S83F, D87N, ParC S80I mutation; how it was run: as §1

Structure (SMILES) | MIC [1] | MIC [2] | MIC [3] | MIC [4] | MIC [5] | MIC [6] | MIC [7] | MIC [8] | MIC [10] | MIC [11] | MIC [12] | MIC [13] | MIC [14] | MIC [15] | MIC [17] | MIC [18] | MIC [19] | MIC [22] | MIC [23] | MIC [25] | other results
CN(C)[C@@H]1C(O)=C(C(N)=O)C(=O)[C@@]2(O)C(O)=C3C(=O)c4c(O)cccc4[C@@](C)(O)[C@H]3C[C@@H]12 [TETRACYCLINE] | > 32 µg/mL | < 4 µg/mL | > 32 µg/mL | < 4 µg/mL | 4 µg/mL (≈ 9 µM) | 32 µg/mL (≈ 72 µM) | > 32 µg/mL | 16 µg/mL (≈ 36 µM) | 32 µg/mL (≈ 72 µM) | > 32 µg/mL | 4 µg/mL (≈ 9 µM) | 32 µg/mL (≈ 72 µM) | 32 µg/mL (≈ 72 µM) | < 4 µg/mL | > 32 µg/mL | 32 µg/mL (≈ 72 µM) | 32 µg/mL (≈ 72 µM) | > 32 µg/mL | 4 µg/mL (≈ 9 µM) | > 32 µg/mL | MIC [9]: > 32 µg/mL; MIC [16]: > 32 µg/mL; MIC [20]: 32 µg/mL (≈ 72 µM); MIC [21]: > 32 µg/mL; MIC [24]: > 32 µg/mL; MIC [26]: < 4 µg/mL; MIC [27]: > 32 µg/mL; MIC [28]: 8 µg/mL (≈ 18 µM); MIC [29]: > 32 µg/mL; MIC [30]: > 32 µg/mL; MIC [31]: > 32 µg/mL; MIC [32]: > 32 µg/mL; MIC [33]: > 32 µg/mL; MIC [34]: 16 µg/mL (≈ 36 µM); MIC [35]: > 32 µg/mL; MIC [36]: 4 µg/mL (≈ 9 µM); MIC [37]: > 32 µg/mL
CC1(C)S[C@@H]2[C@H](NC(=O)[C@H](N)c3ccccc3)C(=O)N2[C@H]1C(=O)O [AMPICILLIN] | > 32 µg/mL | < 1 µg/mL | > 32 µg/mL | < 1 µg/mL | 1 µg/mL (≈ 2.86 µM) | > 32 µg/mL | < 1 µg/mL | > 32 µg/mL | > 32 µg/mL | > 32 µg/mL | 2 µg/mL (≈ 5.72 µM) | > 32 µg/mL | > 32 µg/mL | 2 µg/mL (≈ 5.72 µM) | < 1 µg/mL | > 32 µg/mL | > 32 µg/mL | > 32 µg/mL | 2 µg/mL (≈ 5.72 µM) | > 32 µg/mL | MIC [26]: 2 µg/mL (≈ 5.72 µM); MIC [27]: < 1 µg/mL; MIC [30]: > 32 µg/mL; MIC [31]: < 1 µg/mL; MIC [32]: > 32 µg/mL; MIC [33]: > 32 µg/mL; MIC [34]: > 32 µg/mL; MIC [36]: 1 µg/mL (≈ 2.86 µM); MIC [37]: > 32 µg/mL
